Data from ChEMBL document CHEMBL1132378, “Allosteric modulation of the adenosine A(1) receptor. Synthesis and biological evaluation of novel 2-amino-3-benzoylthiophenes as allosteric enhancers of agonist binding” (J Med Chem, 1999).

Legend:
Adenosine receptor A1 = biological target: T1, Adenosine receptor A1 (Rattus norvegicus, UniProt P25099); assay: Enhanced 0.5 nM [3H]CCPA dissociation from adenosine A1 receptor of rat brain cortex membranes compared to 100 uM CPA
T1 sequence (P25099 whole entry): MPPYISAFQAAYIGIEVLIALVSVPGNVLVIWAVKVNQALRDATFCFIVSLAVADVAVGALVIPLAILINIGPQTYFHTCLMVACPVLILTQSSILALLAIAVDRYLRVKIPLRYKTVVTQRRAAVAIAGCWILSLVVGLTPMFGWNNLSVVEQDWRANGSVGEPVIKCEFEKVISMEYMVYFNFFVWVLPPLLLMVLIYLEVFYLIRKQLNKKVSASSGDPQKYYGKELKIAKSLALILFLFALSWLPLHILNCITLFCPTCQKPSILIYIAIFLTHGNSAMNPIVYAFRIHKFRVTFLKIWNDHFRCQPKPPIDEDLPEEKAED
Outline: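 Rat brain cortex membranes (ADA-treated, 2 U/mL at 37 °C) preincubated 2.5 h with 0.5 nM [3H]CCPA. Dissociation then started with 100 μM CPA, with or without 10 μM test compound. Bound [3H]CCPA measured after 1 h. Percent decrease in dissociation scaled between control (0%) and 10 μM PD 81,723 as reference (100%); n = 3.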

[1] = biological target: T2, Adenosine receptor A1 (Rattus norvegicus) (UniProt P25099); assay: Enhancing activity at 10 uM PD 81,723 (100%) at Adenosine A1 receptor in rat brain cortex membranes; type: cell membranes
T2 sequence (whole entry): T1 sequence (P25099 whole entry)
Outline: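 Rat brain cortex membranes (ADA-treated, 2 U/mL at 37 °C) preincubated 2.5 h with 0.5 nM [3H]CCPA. Dissociation then started with 100 μM CPA, with or without 10 μM test compound. Bound [3H]CCPA measured after 1 h.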

[2] = biological target: T2, Adenosine receptor A1 (Rattus norvegicus); assay: Antagonistic activity expressed as percent displacement of 0.4 nM of [3H]DPCPX from adenosine A1 receptors in rat brain cortex membranes at 10 uM; type: functional, cell membranes; conditions: Membrane
Outline: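 Rat brain cortex membranes (ADA-treated, 2 U/mL at 37 °C before storage; 30 μg/mL) incubated 1 h at 25 °C in 50 mM Tris/HCl pH 7.4 with 0.4 nM [3H]DPCPX and 10 μM compound. Nonspecific binding defined by 10 μM CPA. Result is percent displacement of radioligand; n = 3–5.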

| SMILES | EC50 (Adenosine receptor A1) [µM] | Enhancement [1] [%] | Antagonism [2] [%] |
| --- | --- | --- | --- |
| Nc1sc2c(c1C(=O)c1cccc(Cl)c1)CCCC2 | 10.5 | 92.7 | 50.6 |
| Nc1sc2c(c1C(=O)c1ccccc1Cl)CCCC2 | – | 72.5 | 35.1 |
| Cc1sc(N)c(C(=O)c2ccc(Cl)cc2)c1C | – | 93.5 | 41 |
| COC(=O)c1ccc(C(=O)c2c(N)sc3c2CCCC3)cc1 | – | 43.9 | 28.9 |
| Nc1sc2c(c1C(=O)c1ccc(Br)cc1)CCCC2 | 16.4 | 128 | 41.6 |
| Nc1sc2c(c1C(=O)c1ccc(Cl)cc1)CCN(Cc1ccccc1)C2 | 11.3 | 132 | 60.9 |
| Cc1sc(N)c(C(=O)c2ccccc2)c1C | – | 8 | 13.9 |
| Nc1sc2c(c1C(=O)c1ccccc1)CCN(Cc1ccc(Cl)c(Cl)c1)C2 | – | 57 | 4 |
| CCc1c(C)sc(N)c1C(=O)c1ccccc1 | – | 31.4 | 12.6 |
| Nc1sc2c(c1C(=O)c1ccc(Cl)c(Cl)c1)CCCC2 | 6.2 | 151 | 34.7 |
| Nc1sc2c(c1C(=O)c1ccc(I)cc1)CCCC2 | 4.5 | 155 | 64.4 |
| Nc1sc2c(c1C(=O)c1ccc([N+](=O)[O-])cc1)CCCC2 | – | 33.9 | 19.5 |
| Cc1sc(N)c(C(=O)c2cccc(Cl)c2)c1C | – | 80.3 | 18.7 |
| Nc1sc2c(c1C(=O)c1ccccc1)CCN(C(=O)c1ccccc1)C2 | – | 13.8 | 71.8 |
| Nc1sc2c(c1C(=O)c1cccc(C(F)(F)F)c1)CCCC2 | 6 | 122 | 32.2 |
| Nc1sc2c(c1C(=O)c1cccc(I)c1)CCCC2 | – | 113 | 65.8 |
| CCc1c(C)sc(N)c1C(=O)c1cccc(C(F)(F)F)c1 | – | 112 | 5.4 |
| Nc1sc2c(c1C(=O)c1ccccc1)CCN(Cc1ccc(Cl)cc1)C2 | – | 69 | 52.2 |
| CCc1c(C)sc(N)c1C(=O)c1ccc(Cl)cc1 | – | 97.2 | 19.8 |
| Nc1sc2c(c1C(=O)c1ccccc1)CCCC2 | – | 47.2 | 34.7 |
| Nc1sc2c(c1C(=O)c1ccc(C(=O)O)cc1)CCCC2 | – | 28.6 | – |
| Nc1sc2c(c1C(=O)c1ccc(Cl)c(Cl)c1)CCN(Cc1ccccc1)C2 | 9.2 | 174 | 51 |
| Nc1sc2c(c1C(=O)c1ccc(Cl)cc1)CCN(Cc1ccc(Cl)c(Cl)c1)C2 | 32 | 106 | 45.7 |
| Cc1sc(N)c(C(=O)c2cccc(C(F)(F)F)c2)c1C | 14.7 | 100 | 39.5 |
| Nc1sc2c(c1C(=O)c1ccc(C(F)(F)F)cc1)CCCC2 | 4.7 | 131 | 56.7 |
| Nc1sc2c(c1C(=O)c1ccc(Cl)cc1)CCCC2 [T-62] | 6.8 | 123 | 39.9 |
| Cc1ccc(C(=O)c2c(N)sc3c2CCCC3)cc1 | 34.9 | 137 | 30.3 |
| Nc1sc2c(c1C(=O)c1ccccc1)CCN(Cc1ccccc1)C2 | – | 52.8 | 67.1 |
| Nc1sc2c(c1C(=O)c1ccccc1)CCN(Cc1cccc(Cl)c1)C2 | 15.1 | 106 | 80.1 |
| CCc1c(C)sc(N)c1C(=O)c1cccc(Cl)c1 | – | 29.9 | 22.3 |
